In ChEMBL document CHEMBL1806371, “Selenocyanates and diselenides: a new class of potent antileishmanial agents” (Eur J Med Chem, 2011):
Active and inactive are the calls of the source. No cut-off for these calls is given here.

How the values were obtained:
Leishmania infantum [1] = assay: Antileishmanial activity against Leishmania infantum MCAN/ES/89/IPZ229/1/89 promastigotes assessed as growth inhibition at 25 uM after 24 hrs; assay type: functional
Method in brief: (§1)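 Log-phase L. infantum promastigotes (RPMI-1640, 10% FCS, 25 mM HEPES, pH 7.2, 26 °C) treated at 2×10^6 parasites/mL for 24 h. Screening used 25, 12.5 and 6.25 μM to give percent growth inhibition. Living cells measured by flow cytometry with propidium iodide exclusion. At least three independent experiments.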

Leishmania infantum [2] = assay: Antileishmanial activity against Leishmania infantum MCAN/ES/89/IPZ229/1/89 promastigotes assessed as growth inhibition at 12.5 uM after 24 hrs; assay type: functional; method in brief: as §1
Leishmania infantum [3] = assay: Antileishmanial activity against Leishmania infantum MCAN/ES/89/IPZ229/1/89 promastigotes assessed as growth inhibition at 6.25 uM after 24 hrs; assay type: functional; method in brief: as §1
Jurkat = assay: Cytotoxicity against human Jurkat cells assessed as live cells in neubauer chamber after 24 hrs by trypan blue assay; assay type: cell-based
[4] = Selectivity ratio, ratio of IC50 for human THP1 cells to IC50 for Leishmania infantum MCAN/ES/89/IPZ229/1/89 amastigotes; assay type: ADME, cell-based; conditions: THP-1 cells, read-out: Ratio IC50
Method in brief: (§2)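 Selectivity index is IC50 against Jurkat or THP-1 cells divided by IC50 against L. infantum amastigotes. Host cells were treated in log phase at 4×10^5 cells/mL for 24 h at 37 °C, 5% CO2, at 0.08, 0.4, 2.0, 10.0 and 50.0 μM. Viability was measured by flow cytometry with propidium iodide exclusion.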

[5] = Selectivity ratio, ratio of IC50 for human Jurkat cells to IC50 for Leishmania infantum MCAN/ES/89/IPZ229/1/89 amastigotes; assay type: ADME, cell-based; conditions: read-out: Ratio IC50; method in brief: as §2
Leishmania infantum [6] = assay: Antileishmanial activity against Leishmania infantum MCAN/ES/89/IPZ229/1/89 amastigotes after 24 hrs by microscopy; assay type: functional, organism-based; conditions: MCAN/ES/89/IPZ229/1/89, 24 h
Method in brief: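 Axenic L. infantum amastigotes (M199, 10% FCS, pH 5.4, 37 °C) treated in log phase at 1×10^6 parasites/mL for 24 h. Living cells counted by flow cytometry with propidium iodide exclusion, with microscopic observation by phase contrast or fluorescence. At least three independent experiments.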

Leishmania infantum [7] = assay: Antileishmanial activity against Leishmania infantum MCAN/ES/89/IPZ229/1/89 promastigotes after 24 hrs […]; assay type: functional, organism-based; conditions: MCAN/ES/89/IPZ229/1/89, 24 h; method in brief: as §1
THP-1 = assay: Cytotoxicity against human THP1 cells assessed as live cells in neubauer chamber after 24 hrs by trypan blue assay; assay type: cell-based; conditions: THP-1, 24 h
[8] = Permeability across human Caco2 cells; assay type: ADME, cell-based; conditions: Caco-2, read-out: permeability
[9] = Human intestinal absorption in human; assay type: ADME, organism-based; conditions: read-out: HIA
Method in brief: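 Values are computed, not measured. Human intestinal absorption (%) and Caco-2 permeability (nm/s) were predicted in silico with the PreADMET program.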

Row | SMILES | growth inhibition (GI) (Leishmania infantum [1]) | GI (Leishmania infantum [1]) | GI (Leishmania infantum [2]) | GI (Leishmania infantum [3]) | IC50 (Jurkat) | selectivity ratio [4] | selectivity ratio [5] | IC50 (Leishmania infantum [6]) | IC50 (Leishmania infantum [7]) | IC50 (THP-1) | growth inhibition (GI) (Leishmania infantum [3]) | Papp [8] | Fa [9] | growth inhibition (GI) (Leishmania infantum [2])
1 | Nc1ccc([Se][Se]c2ccc(N)c(C(=O)O)c2)cc1C(=O)O | inactive | – | – | – | – | – | – | – | – | – | – | – | – | –
2 | N#Cc1ccc(C[Se][Se]Cc2ccc(C#N)cc2)cc1 | – | 32.8% | 21.9% | 10.9% | – | – | – | – | – | – | – | – | – | –
3 | CC(=O)Nc1ccc([Se]C#N)cc1C(=O)O | inactive | – | – | – | – | – | – | – | – | – | – | – | – | –
4 | N#C[Se]Cc1cccc([N+](=O)[O-])c1 | – | 97% | 80.5% | 47.2% | 12.2 µM | 16 | 21 | 0.57 µM | 4.18 µM | 9.32 µM | – | – | – | –
5 | N#C[Se]CCc1ccc([N+](=O)[O-])cc1 | – | 88.9% | 81.8% | 46.6% | 2.4 µM | 5 | 1 | 3.8 µM | 11.9 µM | 17.2 µM | – | – | – | –
6 | N#C[Se]Cc1ccc2ccccc2c1 | – | 91.5% | 81.1% | 37.1% | 14 µM | 5 | 4 | 3.72 µM | 11.2 µM | 16.8 µM | – | – | – | –
7 | Brc1ccc(C[Se][Se]Cc2ccc(Br)cc2)cc1 | – | 12.2% | 1.9% | – | – | – | – | – | – | – | inactive | – | – | –
8 | COc1ccc(C[Se][Se]Cc2ccc(OC)cc2)cc1 | – | 31.7% | 9.9% | 0.5% | – | – | – | – | – | – | – | – | – | –
9 | N#C[Se]c1ccc(N)cc1 | – | 76.3% | 38.2% | 14.4% | 43.8 µM | > 5 | 5 | 9.29 µM | 11.2 µM | > 50 µM | – | – | – | –
10 | N#C[Se]Cc1ccc([N+](=O)[O-])cc1 | – | 98% | 95% | 82.3% | 6.86 µM | 25 | 10 | 0.68 µM | 4.3 µM | 16.8 µM | – | – | – | –
11 | N#C[Se]c1ccc(N)c(C(=O)O)c1 | inactive | – | – | – | – | – | – | – | – | – | – | – | – | –
12 | N#Cc1cccc(C[Se][Se]Cc2cccc(C#N)c2)c1 | – | 44.3% | 35.4% | 22.6% | – | – | – | – | – | – | – | – | – | –
13 | Cc1ccc(C[Se]C#N)cc1 | – | 98.6% | 82.8% | 52.8% | 14.4 µM | 7 | 4 | 3.33 µM | 11.8 µM | 24 µM | – | – | – | –
14 | N#C[Se]Cc1ccccc1C#N | – | 90.2% | 62.4% | 31.4% | 17.1 µM | 5 | 5 | 3.16 µM | 7.75 µM | 17.1 µM | – | – | – | –
15 | O=[N+]([O-])c1cccc(C[Se][Se]Cc2cccc([N+](=O)[O-])c2)c1 | – | 41.2% | 29.4% | 18.1% | – | – | – | – | – | – | – | – | – | –
16 | CCCCCCCCCCCCCCCCOP(=O)([O-])OCC[N+](C)(C)C [MILTEFOSINE] | – | – | – | – | 33.4 µM | 7 | 17 | 2.84 µM | 15 µM | 18.5 µM | – | 2.17 ×10⁻⁶ cm/s | 99% | –
17 | N#C[Se]Cc1ccc(Br)cc1 | – | 97.1% | 80.8% | 49.2% | 12.7 µM | 4 | 2 | 7.95 µM | 11.6 µM | 28.9 µM | – | – | – | –
18 | O=[N+]([O-])c1ccc(CC[Se][Se]CCc2ccc([N+](=O)[O-])cc2)cc1 | – | 28.4% | 3.2% | 1.2% | – | – | – | – | – | – | – | – | – | –
19 | CC(=O)Nc1ccc([Se][Se]c2ccc(NC(C)=O)c(C(=O)O)c2)cc1C(=O)O | inactive | – | – | – | – | – | – | – | – | – | – | – | – | –
20 | N#Cc1ccccc1C[Se][Se]Cc1ccccc1C#N | – | 31.5% | 16.5% | 7.3% | – | – | – | – | – | – | – | – | – | –
21 | N#C[Se]Cc1ccccc1 [BENZYLSELENOCYANATE] | – | 99.4% | 64.1% | 46.5% | 10.7 µM | 10 | 4 | 2.58 µM | 7.95 µM | 25 µM | – | – | – | –
22 | N#C[Se]Cc1ccc(C(F)(F)F)cc1 | – | 98.8% | 97.2% | 79.4% | 7.31 µM | 9 | 3 | 2.14 µM | 11.3 µM | 19.8 µM | – | – | – | –
23 | CN(C)c1ccc([Se]C#N)cc1 | – | 97.3% | 86.7% | 54.4% | 29.3 µM | 16 | 10 | 2.79 µM | 9.24 µM | 44.7 µM | – | – | – | –
24 | N#C[Se]Cc1ccc(C#N)cc1 | – | 97% | 80.4% | 51.5% | 13.4 µM | 15 | 24 | 0.55 µM | 4.14 µM | 7.97 µM | – | – | – | –
25 | CSc1ccc(C[Se]C#N)cc1 | – | 97.2% | 92.9% | 77.3% | 5.07 µM | 6 | 2 | 3.02 µM | 11.6 µM | 17 µM | – | – | – | –
26 | FC(F)(F)c1ccc(C[Se][Se]Cc2ccc(C(F)(F)F)cc2)cc1 | – | 12.2% | 6% | 11% | – | – | – | – | – | – | – | – | – | –
27 | c1ccc2cc(C[Se][Se]Cc3ccc4ccccc4c3)ccc2c1 | inactive | – | – | – | – | – | – | – | – | – | – | – | – | –
28 | Cc1ccc(C[Se][Se]Cc2ccc(C)cc2)cc1 | – | 2.5% | – | – | – | – | – | – | – | – | inactive | – | – | inactive
29 | CSc1ccc(C[Se][Se]Cc2ccc(SC)cc2)cc1 | – | 17.5% | – | – | – | – | – | – | – | – | inactive | – | – | inactive
30 | N#C[Se]Cc1cccc(C#N)c1 | – | 93% | 71.2% | 42.2% | 8.71 µM | 14 | 16 | 0.53 µM | 6.06 µM | 7.6 µM | – | – | – | –
